Source: ChEMBL document CHEMBL1944580, “Synthesis of novel sulfonamide-1,2,4-triazoles, 1,3,4-thiadiazoles and 1,3,4-oxadiazoles, as potential antibacterial and antifungal agents. Biological evaluation and conformational analysis studies” (2012)
≈ marks a conversion by molar mass, not a printed value.

How the values were obtained:
Penicillium ochrochloron [1] = experiment: Antifungal activity against Penicillium ochrochloron ATCC 9112 after 72 hrs by serial dilution method; assay type: functional; conditions: ATCC 9112, 72 h
In short: (§1)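 Modified microdilution MIC. Spores were washed from malt agar cultures with sterile 0.85% saline containing 0.1% Tween 80 and adjusted to about 1.0 × 10^5 per 100 µl well in malt broth. Compounds were dissolved in DMSO (1 mg/ml). Plates incubated 72 h at 28 °C. MIC is the lowest concentration with no visible growth under a binocular microscope. Bifonazole and ketoconazole were the references.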

Aspergillus fumigatus [2] = experiment: Antifungal activity against Aspergillus fumigatus human isolate after 72 hrs by serial dilution method; assay type: functional; in short: as §1
Escherichia coli [3] = experiment: Antibacterial activity against Escherichia coli ATCC 35210 treated for 24 hrs followed by sub-cultivated for 72 hrs by micro dilution method; assay type: functional
In short: (§2)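 2 µl from each well was serially subcultured into 100 µl fresh broth per well and incubated a further 72 h. MBC is the lowest concentration with no visible growth, taken as 99.5% killing of the original inoculum. Streptomycin and ampicillin were the positive controls.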

Listeria monocytogenes [4] = experiment: Antibacterial activity against Listeria monocytogenes NCTC 7973 treated for 24 hrs followed by sub-cultivated for 72 hrs by micro dilution method; assay type: functional; in short: as §2
Salmonella typhimurium [5] = experiment: Antibacterial activity against Salmonella Typhimurium ATCC 13311 after 24 hrs by micro dilution method; assay type: functional, Salmonella enterica subsp. enterica serovar Typhimurium; conditions: Salmonella enterica, ATCC 13311, 24 h
In short: (§3)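 Microdilution MIC in 96-well plates. Bacterial suspensions adjusted in sterile saline to 1.0 × 10^5 CFU/ml, giving 1.0 × 10^4 cfu per well in LB broth. Compounds tested at up to 1 mg/ml. Plates incubated 24 h. MIC taken as the lowest concentration with no visible growth under a binocular microscope. OD at 655 nm was also read against a blank and the positive control. Streptomycin and ampicillin were the positive controls.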

Penicillium ochrochloron [6] = experiment: Antifungal activity against Penicillium ochrochloron ATCC 9112 treated for 72 hrs followed by sub-cultivated for 5 days by serial dilution method; assay type: functional
In short: (§4)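 MFC obtained after the 72 h, 28 °C malt-broth microdilution (spore inoculum about 1.0 × 10^5 per well, compounds from 1 mg/ml DMSO). 2 µl was serially subcultured into 100 µl broth per well and incubated a further 5 days at 28 °C. MFC is the lowest concentration with no visible growth, taken as 99.5% killing of the original inoculum.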

Salmonella typhimurium [7] = experiment: Antibacterial activity against Salmonella Typhimurium ATCC 13311 treated for 24 hrs followed by sub-cultivated for 72 hrs by micro dilution method; assay type: functional, Salmonella enterica subsp. enterica serovar Typhimurium; conditions: Salmonella enterica; in short: as §2
Enterobacter cloacae [8] = experiment: Antibacterial activity against Enterobacter cloacae human isolate treated for 24 hrs followed by sub-cultivated for 72 hrs by micro dilution method; assay type: functional; in short: as §2
Bacillus cereus [9] = experiment: Antibacterial activity against Bacillus cereus clinical isolate after 24 hrs by micro dilution method; assay type: functional; in short: as §3
Micrococcus flavus [10] = experiment: Antibacterial activity against Micrococcus flavus ATCC 10240 after 24 hrs by micro dilution method; assay type: functional; conditions: ATCC 10240, 24 h; in short: as §3
Aspergillus flavus [11] = experiment: Antifungal activity against Aspergillus flavus ATCC 9643 treated for 72 hrs followed by sub-cultivated for 5 days by serial dilution method; assay type: functional; in short: as §4
Bacillus cereus [12] = experiment: Antibacterial activity against Bacillus cereus clinical isolate treated for 24 hrs followed by sub-cultivated for 72 hrs by micro dilution method; assay type: functional; in short: as §2
Aspergillus niger [13] = experiment: Antifungal activity against Aspergillus niger ATCC 6275 treated for 72 hrs followed by sub-cultivated for 5 days by serial dilution method; assay type: functional; in short: as §4
Micrococcus flavus [14] = experiment: Antibacterial activity against Micrococcus flavus ATCC 10240 treated for 24 hrs followed by sub-cultivated for 72 hrs by micro dilution method; assay type: functional; in short: as §2
Talaromyces funiculosus [15] = experiment: Antifungal activity against Penicillium funiculosum ATCC 36839 treated for 72 hrs followed by sub-cultivated for 5 days by serial dilution method; assay type: functional; in short: as §4
Aspergillus flavus [16] = experiment: Antifungal activity against Aspergillus flavus ATCC 9643 after 72 hrs by serial dilution method; assay type: functional; conditions: ATCC 9643, 72 h; in short: as §1
Aspergillus fumigatus [17] = experiment: Antifungal activity against Aspergillus fumigatus human isolate treated for 72 hrs followed by sub-cultivated for 5 days by serial dilution method; assay type: functional; in short: as §4
Trichoderma viride [18] = experiment: Antifungal activity against Trichoderma viride IAM 5061 after 72 hrs by serial dilution method; assay type: functional; conditions: IAM 5061, 72 h; in short: as §1
Escherichia coli [19] = experiment: Antibacterial activity against Escherichia coli ATCC 35210 after 24 hrs by micro dilution method; assay type: functional; conditions: ATCC 35210, 24 h; in short: as §3
Trichoderma viride [20] = experiment: Antifungal activity against Trichoderma viride IAM 5061 treated for 72 hrs followed by sub-cultivated for 5 days by serial dilution method; assay type: functional; in short: as §4
Staphylococcus aureus [21] = experiment: Antibacterial activity against Staphylococcus aureus ATCC 6538 after 24 hrs by micro dilution method; assay type: functional; conditions: ATCC 6538, 24 h; in short: as §3
Aspergillus versicolor [22] = experiment: Antifungal activity against Aspergillus versicolor ATCC 11730 treated for 72 hrs followed by sub-cultivated for 5 days by serial dilution method; assay type: functional; in short: as §4
Aspergillus niger [23] = experiment: Antifungal activity against Aspergillus niger ATCC 6275 after 72 hrs by serial dilution method; assay type: functional; conditions: ATCC 6275, 72 h; in short: as §1
Aspergillus versicolor [24] = experiment: Antifungal activity against Aspergillus versicolor ATCC 11730 after 72 hrs by serial dilution method; assay type: functional; conditions: ATCC 11730, 72 h; in short: as §1
Staphylococcus aureus [25] = experiment: Antibacterial activity against Staphylococcus aureus ATCC 6538 treated for 24 hrs followed by sub-cultivated for 72 hrs by micro dilution method; assay type: functional; in short: as §2
Listeria monocytogenes [26] = experiment: Antibacterial activity against Listeria monocytogenes NCTC 7973 after 24 hrs by micro dilution method; assay type: functional; conditions: NCTC 7973, 24 h; in short: as §3
Pseudomonas aeruginosa [27] = experiment: Antibacterial activity against Pseudomonas aeruginosa ATCC 27853 after 24 hrs by micro dilution method; assay type: functional; conditions: ATCC 27853, 24 h; in short: as §3
Talaromyces funiculosus [28] = experiment: Antifungal activity against Penicillium funiculosum ATCC 36839 after 72 hrs by serial dilution method; assay type: functional; conditions: ATCC 36839, 72 h; in short: as §1
Fulvia fulva [29] = experiment: Antifungal activity against Fulvia fulva treated for 72 hrs followed by sub-cultivated for 5 days by serial dilution method; assay type: functional; in short: as §4
Fulvia fulva [30] = experiment: Antifungal activity against Fulvia fulva after 72 hrs by serial dilution method; assay type: functional; in short: as §1
Enterobacter cloacae [31] = experiment: Antibacterial activity against Enterobacter cloacae human isolate after 24 hrs by micro dilution method; assay type: functional; in short: as §3
Pseudomonas aeruginosa [32] = experiment: Antibacterial activity against Pseudomonas aeruginosa ATCC 27853 treated for 24 hrs followed by sub-cultivated for 72 hrs by micro dilution method; assay type: functional; in short: as §2

MIC (Penicillium ochrochloron [1]) [µM]	MIC (Aspergillus fumigatus [2]) [µM]	MIC (Salmonella typhimurium [5]) [µM]	MIC (Bacillus cereus [9]) [µM]	MIC (Micrococcus flavus [10]) [µM]	MIC (Aspergillus flavus [16]) [µM]	MIC (Trichoderma viride [18]) [µM]	MIC (Escherichia coli [19]) [µM]	Compound	MBC (Escherichia coli [3]) [µM]	MBC (Listeria monocytogenes [4]) [µM]	MFC (Penicillium ochrochloron [6]) [µM]	MBC (Salmonella typhimurium [7]) [µM]	MBC (Enterobacter cloacae [8]) [µM]	MFC (Aspergillus flavus [11]) [µM]	MBC (Bacillus cereus [12]) [µM]	MFC (Aspergillus niger [13]) [µM]	MBC (Micrococcus flavus [14]) [µM]	MFC (Talaromyces funiculosus [15]) [µM]	MFC (Aspergillus fumigatus [17]) [µM]	MFC (Trichoderma viride [20]) [µM]	also measured
140 (≈ 51.9 µg/mL)	270 (≈ 100 µg/mL)	140 (≈ 51.9 µg/mL)	140 (≈ 51.9 µg/mL)	270 (≈ 100 µg/mL)	140 (≈ 51.9 µg/mL)	30 (≈ 11.1 µg/mL)	140 (≈ 51.9 µg/mL)	CCNc1nnc(Cc2cc(OC)c(OC)cc2S(=O)(=O)N(C)C)o1	270 (≈ 100 µg/mL)	540 (≈ 200 µg/mL)	270 (≈ 100 µg/mL)	270 (≈ 100 µg/mL)	670 (≈ 248 µg/mL)	400 (≈ 148 µg/mL)	270 (≈ 100 µg/mL)	140 (≈ 51.9 µg/mL)	540 (≈ 200 µg/mL)	270 (≈ 100 µg/mL)	270 (≈ 100 µg/mL)	30 (≈ 11.1 µg/mL)	MIC (Staphylococcus aureus [21]): 140 µM (≈ 51.9 µg/mL); MFC (Aspergillus versicolor [22]): 400 µM (≈ 148 µg/mL); MIC (Aspergillus niger [23]): 140 µM (≈ 51.9 µg/mL); MIC (Aspergillus versicolor [24]): 140 µM (≈ 51.9 µg/mL); MBC (Staphylococcus aureus [25]): 270 µM (≈ 100 µg/mL); MIC (Listeria monocytogenes [26]): 270 µM (≈ 100 µg/mL); MIC (Pseudomonas aeruginosa [27]): 270 µM (≈ 100 µg/mL); MIC (Talaromyces funiculosus [28]): 140 µM (≈ 51.9 µg/mL); MFC (Fulvia fulva [29]): 270 µM (≈ 100 µg/mL); MIC (Fulvia fulva [30]): 270 µM (≈ 100 µg/mL); MIC (Enterobacter cloacae [31]): 670 µM (≈ 248 µg/mL); MBC (Pseudomonas aeruginosa [32]): 540 µM (≈ 200 µg/mL)
130 (≈ 50 µg/mL)	130 (≈ 50 µg/mL)	130 (≈ 50 µg/mL)	260 (≈ 100 µg/mL)	130 (≈ 50 µg/mL)	130 (≈ 50 µg/mL)	70 (≈ 26.9 µg/mL)	630 (≈ 242 µg/mL)	CCCNc1nnc(Cc2cc(OC)c(OC)cc2S(=O)(=O)N(C)C)o1	630 (≈ 242 µg/mL)	260 (≈ 100 µg/mL)	260 (≈ 100 µg/mL)	260 (≈ 100 µg/mL)	750 (≈ 288 µg/mL)	390 (≈ 150 µg/mL)	260 (≈ 100 µg/mL)	390 (≈ 150 µg/mL)	260 (≈ 100 µg/mL)	780 (≈ 300 µg/mL)	260 (≈ 100 µg/mL)	130 (≈ 50 µg/mL)	MIC (Staphylococcus aureus [21]): 260 µM (≈ 100 µg/mL); MFC (Aspergillus versicolor [22]): 390 µM (≈ 150 µg/mL); MIC (Aspergillus niger [23]): 130 µM (≈ 50 µg/mL); MIC (Aspergillus versicolor [24]): 260 µM (≈ 100 µg/mL); MBC (Staphylococcus aureus [25]): 260 µM (≈ 100 µg/mL); MIC (Listeria monocytogenes [26]): 130 µM (≈ 50 µg/mL); MIC (Pseudomonas aeruginosa [27]): 260 µM (≈ 100 µg/mL); MIC (Talaromyces funiculosus [28]): 260 µM (≈ 100 µg/mL); MFC (Fulvia fulva [29]): 260 µM (≈ 100 µg/mL); MIC (Fulvia fulva [30]): 130 µM (≈ 50 µg/mL); MIC (Enterobacter cloacae [31]): 630 µM (≈ 242 µg/mL); MBC (Pseudomonas aeruginosa [32]): 260 µM (≈ 100 µg/mL)
